In ChEMBL document CHEMBL4689842, “EUbOPEN Chemogenomics Library wave 1” (2021):

Tested on: HEK-293T
Test: Multiplex assay against HEK293T;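 as to Population Tubulin-Different-Phenotype (%): share of the cells with healthy nuclei that show this phenotype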
Type: toxicity, cell-based
Details: human
How it was run: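 Hoechst33342, BioTracker Green Microtubule Cytoskeleton Dye, MitoTracker Red and Annexin V Alexa Fluor 680 were added to live cells at seeding, and imaging on a CQ1 microscope at 37°C and 5% CO2 followed compound addition. Gating by CellPathfinder machine learning separated cells into Hoechst high-intensity objects or normal cells, then normal cells into healthy, pyknosed or fragmented nuclei, then pyknosed cells into mitotic or apoptotic. Per cents of healthy-nucleus cells are reported for the tubulin, mitochondrial-mass and membrane-permeability phenotypes.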

[1] = 12 h, 1 µM, compound concentration 1 uM, replicate 1
[2] = 12 h, 1 µM, compound concentration 1 uM, replicate 2
[3] = 12 h, 10 µM, compound concentration 10 uM, replicate 1
[4] = 12 h, 10 µM, compound concentration 10 uM, replicate 2
[5] = 24 h, 1 µM, compound concentration 1 uM, replicate 1
[6] = 24 h, 1 µM, compound concentration 1 uM, replicate 2
[7] = 24 h, 10 µM, compound concentration 10 uM, replicate 1
[8] = 24 h, 10 µM, compound concentration 10 uM, replicate 2
[9] = 48 h, 1 µM, compound concentration 1 uM, replicate 1
[10] = 48 h, 1 µM, compound concentration 1 uM, replicate 2
[11] = 48 h, 10 µM, compound concentration 10 uM, replicate 1
[12] = 48 h, 10 µM, compound concentration 10 uM, replicate 2

## Cc1cn(-c2cc(NC(=O)c3ccc(C)c(Nc4nccc(-c5cccnc5)n4)c3)cc(C(F)(F)F)c2)cn1 [NILOTINIB]
[1]
  Population Apoptotic (%): 65%
  Population Fragmented Nuclei (%): 10%
  Population Hoechst High Intensity Objects (%): 17%
  Population Membrane Permeable-Phenotype (%): 2%
  Population Mitochondria Different-Phenotype (%): 92%
  Population Mitotic Cells (%): 34%
  Population Normal (%): 82%
  Population Pyknosed Nuclei (%): 51%
  Population Tubulin-Different-Phenotype (%): 98%
  Total Cell Count: 215
[2]
  Population Apoptotic (%): 21%
  Population Fragmented Nuclei (%): 7%
  Population Healthy Nuclei (%): 37%
  Population Hoechst High Intensity Objects (%): 6%
  Population Membrane Permeable-Phenotype (%): 10%
  Population Mitochondria Different-Phenotype (%): 10%
  Population Mitotic Cells (%): 78%
  Population Normal (%): 93%
  Population Pyknosed Nuclei (%): 55%
  Population Tubulin-Different-Phenotype (%): 15%
  Total Cell Count: 164
[3]
  Population Apoptotic (%): 91%
  Population Fragmented Nuclei (%): 54%
  Population Healthy Nuclei (%): 12%
  Population Hoechst High Intensity Objects (%): 48%
  Population Membrane Permeable-Phenotype (%): 6%
  Population Mitochondria Different-Phenotype (%): 61%
  Population Mitotic Cells (%): 8%
  Population Normal (%): 51%
  Population Pyknosed Nuclei (%): 32%
  Population Tubulin-Different-Phenotype (%): 59%
  Total Cell Count: 738
[4]
  Population Apoptotic (%): 38%
  Population Fragmented Nuclei (%): 9%
  Population Healthy Nuclei (%): 32%
  Population Hoechst High Intensity Objects (%): 3%
  Population Membrane Permeable-Phenotype (%): 3%
  Population Mitochondria Different-Phenotype (%): 71%
  Population Mitotic Cells (%): 62%
  Population Normal (%): 96%
  Population Pyknosed Nuclei (%): 57%
  Population Tubulin-Different-Phenotype (%): 80%
  Total Cell Count: 179
[5]
  Population Apoptotic (%): 69%
  Population Fragmented Nuclei (%): 14%
  Population Healthy Nuclei (%): 39%
  Population Hoechst High Intensity Objects (%): 15%
  Population Membrane Permeable-Phenotype (%): 1%
  Population Mitochondria Different-Phenotype (%): 98%
  Population Mitotic Cells (%): 30%
  Population Normal (%): 84%
  Population Pyknosed Nuclei (%): 46%
  Population Tubulin-Different-Phenotype (%): 94%
  Total Cell Count: 213
[6]
  Population Apoptotic (%): 18%
  Population Fragmented Nuclei (%): 7%
  Population Healthy Nuclei (%): 56%
  Population Hoechst High Intensity Objects (%): 4%
  Population Membrane Permeable-Phenotype (%): 8%
  Population Mitochondria Different-Phenotype (%): 23%
  Population Mitotic Cells (%): 81%
  Population Normal (%): 95%
  Population Pyknosed Nuclei (%): 35%
  Population Tubulin-Different-Phenotype (%): 38%
  Total Cell Count: 212
[7]
  Population Apoptotic (%): 87%
  Population Fragmented Nuclei (%): 64%
  Population Healthy Nuclei (%): 11%
  Population Hoechst High Intensity Objects (%): 50%
  Population Membrane Permeable-Phenotype (%): 1%
  Population Mitochondria Different-Phenotype (%): 50%
  Population Mitotic Cells (%): 12%
  Population Normal (%): 49%
  Population Pyknosed Nuclei (%): 24%
  Population Tubulin-Different-Phenotype (%): 51%
  Total Cell Count: 958
[8]
  Population Apoptotic (%): 41%
  Population Fragmented Nuclei (%): 5%
  Population Healthy Nuclei (%): 57%
  Population Hoechst High Intensity Objects (%): 2%
  Population Membrane Permeable-Phenotype (%): 5%
  Population Mitochondria Different-Phenotype (%): 68%
  Population Mitotic Cells (%): 58%
  Population Normal (%): 97%
  Population Pyknosed Nuclei (%): 36%
  Population Tubulin-Different-Phenotype (%): 85%
  Total Cell Count: 209
[9]
  Population Apoptotic (%): 64%
  Population Fragmented Nuclei (%): 17%
  Population Healthy Nuclei (%): 31%
  Population Hoechst High Intensity Objects (%): 19%
  Population Membrane Permeable-Phenotype (%): 1%
  Population Mitochondria Different-Phenotype (%): 88%
  Population Mitotic Cells (%): 36%
  Population Normal (%): 80%
  Population Pyknosed Nuclei (%): 50%
  Population Tubulin-Different-Phenotype (%): 85%
  Total Cell Count: 244
[10]
  Population Apoptotic (%): 16%
  Population Fragmented Nuclei (%): 4%
  Population Healthy Nuclei (%): 80%
  Population Hoechst High Intensity Objects (%): 3%
  Population Membrane Permeable-Phenotype (%): 9%
  Population Mitochondria Different-Phenotype (%): 9%
  Population Mitotic Cells (%): 83%
  Population Normal (%): 96%
  Population Pyknosed Nuclei (%): 14%
  Population Tubulin-Different-Phenotype (%): 38%
  Total Cell Count: 337
[11]
  Population Apoptotic (%): 84%
  Population Fragmented Nuclei (%): 64%
  Population Healthy Nuclei (%): 14%
  Population Hoechst High Intensity Objects (%): 52%
  Population Membrane Permeable-Phenotype (%): 0%
  Population Mitochondria Different-Phenotype (%): 34%
  Population Mitotic Cells (%): 15%
  Population Normal (%): 47%
  Population Pyknosed Nuclei (%): 20%
  Population Tubulin-Different-Phenotype (%): 32%
  Total Cell Count: 1138
[12]
  Population Apoptotic (%): 41%
  Population Fragmented Nuclei (%): 7%
  Population Healthy Nuclei (%): 69%
  Population Hoechst High Intensity Objects (%): 1%
  Population Membrane Permeable-Phenotype (%): 1%
  Population Mitochondria Different-Phenotype (%): 61%
  Population Mitotic Cells (%): 58%
  Population Normal (%): 98%
  Population Pyknosed Nuclei (%): 23%
  Population Tubulin-Different-Phenotype (%): 84%
  Total Cell Count: 290

## COc1cccc2cc(-c3nc([C@H]4CC[C@H](C(=O)O)CC4)n4ncnc(N)c34)[nH]c12 [OSI-027]
[1]
  Population Apoptotic (%): 25%
  Population Fragmented Nuclei (%): 14%
  Population Healthy Nuclei (%): 55%
  Population Hoechst High Intensity Objects (%): 16%
  Population Membrane Permeable-Phenotype (%): 3%
  Population Mitochondria Different-Phenotype (%): 10%
  Population Mitotic Cells (%): 74%
  Population Normal (%): 83%
  Population Pyknosed Nuclei (%): 29%
  Population Tubulin-Different-Phenotype (%): 5%
  Total Cell Count: 587
[2]
  Population Apoptotic (%): 9%
  Population Fragmented Nuclei (%): 6%
  Population Healthy Nuclei (%): 85%
  Population Hoechst High Intensity Objects (%): 6%
  Population Membrane Permeable-Phenotype (%): 2%
  Population Mitochondria Different-Phenotype (%): 13%
  Population Mitotic Cells (%): 90%
  Population Normal (%): 93%
  Population Pyknosed Nuclei (%): 7%
  Population Tubulin-Different-Phenotype (%): 10%
  Total Cell Count: 997
[3]
  Population Apoptotic (%): 23%
  Population Fragmented Nuclei (%): 32%
  Population Healthy Nuclei (%): 40%
  Population Hoechst High Intensity Objects (%): 22%
  Population Membrane Permeable-Phenotype (%): 8%
  Population Mitochondria Different-Phenotype (%): 2%
  Population Mitotic Cells (%): 76%
  Population Normal (%): 77%
  Population Pyknosed Nuclei (%): 27%
  Population Tubulin-Different-Phenotype (%): 2%
  Total Cell Count: 379
[4]
  Population Apoptotic (%): 10%
  Population Fragmented Nuclei (%): 9%
  Population Healthy Nuclei (%): 85%
  Population Hoechst High Intensity Objects (%): 5%
  Population Membrane Permeable-Phenotype (%): 0%
  Population Mitochondria Different-Phenotype (%): 8%
  Population Mitotic Cells (%): 89%
  Population Normal (%): 94%
  Population Pyknosed Nuclei (%): 5%
  Population Tubulin-Different-Phenotype (%): 5%
  Total Cell Count: 1068
[5]
  Population Apoptotic (%): 22%
  Population Fragmented Nuclei (%): 15%
  Population Healthy Nuclei (%): 60%
  Population Hoechst High Intensity Objects (%): 19%
  Population Membrane Permeable-Phenotype (%): 15%
  Population Mitochondria Different-Phenotype (%): 8%
  Population Mitotic Cells (%): 77%
  Population Normal (%): 80%
  Population Pyknosed Nuclei (%): 24%
  Population Tubulin-Different-Phenotype (%): 20%
  Total Cell Count: 478
[6]
  Population Apoptotic (%): 4%
  Population Fragmented Nuclei (%): 7%
  Population Healthy Nuclei (%): 83%
  Population Hoechst High Intensity Objects (%): 8%
  Population Membrane Permeable-Phenotype (%): 6%
  Population Mitochondria Different-Phenotype (%): 13%
  Population Mitotic Cells (%): 95%
  Population Normal (%): 91%
  Population Pyknosed Nuclei (%): 8%
  Population Tubulin-Different-Phenotype (%): 37%
  Total Cell Count: 849
[7]
  Population Apoptotic (%): 12%
  Population Fragmented Nuclei (%): 29%
  Population Healthy Nuclei (%): 53%
  Population Hoechst High Intensity Objects (%): 14%
  Population Membrane Permeable-Phenotype (%): 10%
  Population Mitochondria Different-Phenotype (%): 3%
  Population Mitotic Cells (%): 87%
  Population Normal (%): 85%
  Population Pyknosed Nuclei (%): 17%
  Population Tubulin-Different-Phenotype (%): 6%
  Total Cell Count: 371
[8]
  Population Apoptotic (%): 0%
  Population Fragmented Nuclei (%): 18%
  Population Healthy Nuclei (%): 78%
  Population Hoechst High Intensity Objects (%): 5%
  Population Membrane Permeable-Phenotype (%): 5%
  Population Mitotic Cells (%): 100%
  Population Normal (%): 94%
  Population Pyknosed Nuclei (%): 2%
  Population Tubulin-Different-Phenotype (%): 10%
  Total Cell Count: 1604
